Compound activity: PubChem BioAssay, several laboratories
MPTP block = permeability transition pore inhibition; AID 602449; isolated mouse mitochondria, Ca2+ swelling absorbance, 30 min; inhibition, % at 10 µM; 360,000 compounds, 1.4% hits;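 active = inhibition of 50% or more, scaled per plate between neutral and stimulator controls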
OX1R antag-1 = antagonists of human orexin 1 receptor; CHO/OX1R cells, Fluo-8 calcium fluorescence, orexin A; inhibition, % at 5 µM; 330,000 compounds, 0.43% hits; AID 434989;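 active = inhibition above its plate's threshold, mean inhibition of all tested compounds on the plate plus 3 SD, cut at about 37% in these data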
Target sequence (O43613 whole entry, looked up): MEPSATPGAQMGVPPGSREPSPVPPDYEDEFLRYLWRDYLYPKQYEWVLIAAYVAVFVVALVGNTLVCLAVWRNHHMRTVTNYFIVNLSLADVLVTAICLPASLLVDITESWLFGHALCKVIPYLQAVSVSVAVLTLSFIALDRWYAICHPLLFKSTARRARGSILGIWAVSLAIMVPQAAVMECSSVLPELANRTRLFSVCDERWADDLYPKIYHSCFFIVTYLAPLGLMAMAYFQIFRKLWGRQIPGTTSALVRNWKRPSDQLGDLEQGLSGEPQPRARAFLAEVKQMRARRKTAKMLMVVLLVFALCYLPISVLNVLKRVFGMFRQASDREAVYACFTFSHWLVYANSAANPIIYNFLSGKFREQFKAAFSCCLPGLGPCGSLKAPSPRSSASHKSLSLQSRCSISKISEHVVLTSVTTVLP
GPR7 antag = antagonists of human GPR7 (neuropeptides B/W receptor 1). GPR7-expressing cells, fluorescence antagonist assay. inhibition, % at 4.4 µM. 290,000 compounds, 1.1% hits. AID 1861; in the data active = inhibition above about 16%, passing the limit was not always enough;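 also: cells stimulated with the agonist NPW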
OX1R antag-2 = blocks the human orexin 1 receptor; O43613; OX1R-expressing cells, FRET antagonist read-out; inhibition, % at 6.6 µM; 330,000 compounds, 1.8% hits; AID 485270; in the data active = inhibition mostly above about 38%, no sharp cut-off; inactive = mostly below about 40%
CHO parental Ca = counter-screen: ATP calcium response change in parental CHO cells; AID 463079; parental CHO-K1, ATP-induced calcium, Fluo-8 fluorescence; 330,000 compounds, 0.63% hits; inhibition, % at 5.6 µM;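 active = inhibition above that plate's mean sample inhibition plus 3 SD, cut at about 26% in these data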
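Test system: parental CHO cells; detection: calcium-sensitive Fluo-8 fluorescence; evaluation: percent inhibition of calcium signal; also added: ATP as calcium-mobilizing challenge; repeats: one well per compound; control set: ATP-challenged DMSO wells low, unchallenged DMSO wells high; compound: single nominal dose of 5.6 µM per compound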
OX1R Ca confirm = OX1R (human) antagonism, confirmed | 1,100 compounds, 38% hits | AID 492963 | shares compounds with OX1R antag-1 | inhibition, % at 5 µM | CHO/OX1R cells, orexin A calcium Fluo-8 fluorescence; in the data active = inhibition above about 29%
CHO Ca counter = counter-screen: parental CHO calcium response change, triplicate; shares compounds with OX1R antag-1; parental CHO-K1, ATP-induced calcium, Fluo-8 fluorescence; inhibition, % at 5.6 µM; 1,100 compounds, 9.3% hits;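 active = inhibition above a per-plate limit, the mean inhibition of that plate's test compounds plus 3 SD, cut at about 25% in these data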
OX1R HTRF conf = confirmation of human orexin 1 receptor antagonists, HTRF format. inhibition, % at 6.6 µM. shares compounds with OX1R antag-2. OX1R-expressing cells, HTRF antagonist assay. 1,800 compounds, 49% hits; in the data active = inhibition above about 55%;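 also: CHO cells expressing OX1R stimulated with orexin A at about EC80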
CHO-K1 HTRF cnt = counter-screen for OX1R antagonists: effect in parental CHO-K1 cells. shares compounds with OX1R antag-2. HTRF counterscreen. inhibition, % at 6.6 µM. 1,800 compounds, 48% hits. AID 493232; in the data active = inhibition above about 17%
Numbers stand for hits; i = inactive; nt = not tested or not shown. Compounds with a hit are over-represented: about 3.8% of the library has one in this group of screens.

SMILES	MPTP block	OX1R antag-1	GPR7 antag	OX1R antag-2	CHO parental Ca	OX1R Ca confirm	CHO Ca counter	OX1R HTRF conf	CHO-K1 HTRF cnt
CCOC(=O)c1cc2c(c(-c3cccc(-c4cc5ccccc5o4)c3)n1)[C@@H](CCO)N(S(=O)C(C)(C)C)C2 (some centres not stated)	i	nt	nt	nt	nt	nt	nt	nt	nt
O=C(NCCN1C(=O)S/C(=C\c2cccnc2)C1=O)C1CC(=O)N(Cc2ccco2)C1 (configuration not stated)	i	i	i	i	i	nt	nt	nt	nt
CCOc1ccc(C(=O)Nc2cccc3cccnc23)cc1	i	66	i	81	i	29	i	87	i
Cc1cc(SCC(=O)c2ccc3c(c2)OCO3)nc2ccccc12	i	i	i	59	i	i	i	87	i
CC1=C(C(=O)N2CCOCC2)CC(CC(=O)NC2CCCC2)C(=O)N1Cc1ccccc1 (configuration not stated)	i	nt	nt	nt	nt	nt	nt	nt	nt
O=C(CSc1ccc2ccccc2c1Br)Nc1cccc(S(=O)(=O)NC2=NCCCCC2)c1	i	i	i	i	i	i	i	nt	nt
CCn1c(SCC(=O)Nc2nc(-c3ccccc3)cs2)nnc1-c1ccccc1	i	54	i	62	i	i	i	72	i
CCN(CC)c1ccc(/C=N/NC(=O)c2ccc(Br)o2)cc1	i	i	i	91	i	55	i	90	i
Cc1cc(Cl)ccc1OCCCC(=O)NCCN1C(=O)S/C(=C\c2cccnc2)C1=O	i	94	i	114	i	94	i	91	i
COc1ccc(OC)c(S(=O)(=O)Nc2ccc(Oc3ccccc3)cc2)c1	i	i	i	i	i	i	i	nt	nt
COc1ccc(Br)cc1/C=C/C(=O)Nc1ccc2ccccc2c1	i	46.3	i	90.9	i	i	i	89.3	i
OCCNc1nc(Cl)nc(NCc2ccco2)n1	i	i	i	i	i	nt	nt	nt	nt
CN(C)S(=O)(=O)c1cccc(NC(=O)C2CCCN(C(=O)c3ccc(Cl)cc3)C2)c1 (configuration not stated)	i	nt	nt	nt	nt	nt	nt	nt	nt
S=C(Nc1cc(Cl)cc(Cl)c1)N1CCN(c2ccccn2)CC1	i	nt	i	nt	nt	nt	nt	nt	nt
CCn1c2ccccc2c2cc(NC(=O)c3cc(OC)cc(OC)c3)ccc21	i	81	i	85	i	96	i	89	i
CN(Cc1ccccc1)C(=O)c1[nH]cnc1C(=O)N[C@@H](Cc1ccccc1)C(=O)OC(C)(C)C	i	i	i	77	i	43	i	77	i
O=C(N=C1N=C2C=CC=CN2Cc2ccccc21)c1ccc(S(=O)(=O)N2CCOCC2)cc1	i	i	i	i	i	nt	nt	nt	nt
CCOC(=O)c1c(C)c(C(=O)N2CCN(c3ccc(F)cc3)CC2)c(C)n1C	i	i	i	i	i	nt	nt	nt	nt
CC(C)NC(=O)NC(=O)CSc1nncs1	i	i	i	i	i	nt	nt	nt	nt
COc1ccc(CN2C(=O)NC3(CCOc4ccccc43)C2=O)cc1F (configuration not stated)	i	i	i	i	i	nt	nt	nt	nt
Clc1ccc(N/N=C/c2cccnc2)cc1	i	i	i	i	i	nt	nt	nt	nt
COc1cc2cc(C(=O)N/N=C/c3ccc(F)cc3)[nH]c2cc1OC	i	i	i	67	i	i	i	73	i
CCCc1nnc(NC(=O)Cn2c(=O)oc3cc(Br)ccc32)s1	i	i	i	i	i	i	i	nt	nt
O=C(OCc1cc(=O)n2c(n1)sc1ccccc12)c1cccc(O)c1	i	i	i	97.2	i	52.0	i	86.3	i
Cc1cccc(OCC(=O)N/N=C\c2cn(C)c3ccccc23)c1	i	i	i	45	i	i	i	i	i
SMILES	MPTP block	OX1R antag-1	GPR7 antag	OX1R antag-2	CHO parental Ca	OX1R Ca confirm	CHO Ca counter	OX1R HTRF conf	CHO-K1 HTRF cnt
COC(=O)C1=C(C)N(Cc2ccccc2)C(=NCc2cc(OC)c(OC)c(OC)c2)N[C@H]1c1cccc(F)c1	i	i	i	i	i	nt	nt	nt	nt
COc1cccc(C(=O)Nc2ccc(-c3nnc(-c4ccco4)o3)cc2)c1	i	i	i	77.2	i	33.9	i	71.3	19.6
COc1cc2cc(C(=O)N/N=C/c3ccccc3Cl)[nH]c2cc1OC	i	i	i	76	i	i	i	89	i
COC(=O)[C@@H](CC(C)C)NS(=O)(=O)N(Cc1ccccc1)[C@@H](CC(C)C)C(=O)OC	i	i	nt	i	i	i	i	nt	nt
CCN1C(=O)c2cccc3c(S(=O)(=O)NCCc4c[nH]c5ccccc45)ccc1c23	i	i	i	81	i	32	i	72	i
CS(=O)(=O)N1CCN(C(=O)NC2CCCCC2)CC1	i	i	i	i	i	nt	nt	nt	nt
COc1ccc(/C=N/Nc2snc(SC)c2C#N)cc1OC	i	74	i	109	i	53	i	96	17
Cc1csc(-c2coc3cc(O)cc(C)c3c2=O)n1	i	60	i	94	i	i	i	91	i
CCn1c(-c2ccccc2Cl)nn(CC(=O)Nc2cc(Cl)ccc2Cl)c1=S	i	46	i	54	i	i	i	i	i
O=C(OCC#CCSc1nnc(-c2cccc3ccccc23)o1)c1cccc2[nH]ccc12	i	68	nt	67	i	30	i	88	i
Cc1ccc(N(CC(=O)NCCc2ccc(Cl)cc2)S(=O)(=O)c2c(C)noc2C)cc1	i	i	i	48.6	i	59.5	i	86.3	i
CC(Sc1ccc(Cl)cc1)C(=O)NNC(=O)c1ccccc1O (configuration not stated)	i	i	i	66	i	32	i	75	i
COc1ccc(NC(=O)C(=O)Nc2cccc3cccnc23)cc1OC	i	53	i	81	i	61	i	93	i
CCOc1ccccc1Nc1ccnc2cc(Cl)ccc12	i	i	i	i	i	nt	nt	nt	nt
CCN(CC)S(=O)(=O)c1cc(NC(=O)CSCc2c(C)noc2C)ccc1C	i	46	nt	74	i	36	i	80	i
COc1cccc(CN(C)C(=O)C23CC4CC(CC(NC(C)=O)(C4)C2)C3)c1OC	i	nt	i	nt	nt	nt	nt	nt	nt
COc1ccc(/C=C/C(=O)OCC(=O)c2c(C)[nH]c3ccccc23)cc1OC	i	49	i	76	i	44	i	80	i
O=C(Nc1cccc(O)c1)c1ccccc1[N+](=O)[O-]	i	i	i	i	i	nt	nt	nt	nt
COc1ccc2c(Cl)c(C(=O)N/N=C/c3c(C)[nH]c4ccccc34)sc2c1	i	41	i	65	i	63	i	93	i
